Reference: PMC11378026 (RSC Advances, 2024)
Values after ≈ are worked out from the molar mass of the structure shown. Like-named read-outs stand apart in the source and are kept apart here.

Experiments:
[1] = system: breast cancer cells; settings: cited from earlier work
[2] = system: breast cancer (MCF-7) cell line; assay: MTT cytotoxicity assay on MCF-7 cells; assay type: cell-based, human
[3] = system: breast epithelial (MCF10A) cell line; assay: MTT cytotoxicity assay on MCF10A cells; assay type: cell-based; settings: Homo sapiens, MCF-10A, read-out: IC50 (μg mL^−1) ± SD against MCF-10A
In short: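 Mycoplasma-free MCF-10A cells, run in triplicate, were exposed to increasing doses of test compound, with 5-fluorouracil as positive control. MTT was added for 4 h, formazan was dissolved in DMSO, and absorbance was read at 570 and 630 nm. Viability = (A − A0)/(ANC − A0), using mean absorbances of treated, blank and cells-only wells. IC50 was derived from viability.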

In the case of `O=C1[O][Pt]2([NH][C@@H]3CCCC[C@H]3[NH]2)[O]C1=O` [Oxaliplatin], the IC50 ([1]; ref S2) is given as 21.9 µM.
For `N.N.O=C([O-])C1(C(=O)[O-])CCC1.[Pt+2]` [Carboplatin], the IC50 ([1]; ref S2) is given as 73.5 µM.
For `N.N.[Cl][Pt][Cl]` [Cisplatin], the IC50 ([1]; ref S1) is given as 12.2 µM.
For `O=c1[nH]cc(F)c(=O)[nH]1` [5-FU, 5-fluorouracil, reference compound], the IC50 ([2]; Homo sapiens, MCF7, read-out: IC50 (μg mL^−1) ± SD against MCF-7) was 28.3 ± 1.89 µg/mL (≈ 218 µM), the “Selectivity index (SI)” value ([2]; cancer MCF-7 cells over healthy MCF10A cells) was 1.45 and the IC50 [3] was 41 ± 1.89 µg/mL (≈ 315 µM).
